# Bioassay records as filed in PubChem.
# PGC1a acetyl inh: inhibitors of PGC1a acetylation signal, primary screen, cell-based, U2OS, AlphaScreen, inhibitor mode. AlphaScreen anti-acetyl-lysine; with virally co-expressed GCN5 acetyltransferase. inhibition, % at 15.6 µM. 0.17% of 350,000 active. AID 651687, 2012;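 active = every replicate shows inhibition of at least 40%; inconclusive = mean inhibition at least 40% but some replicate below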;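 also: 0% = neutral control wells and 100% = positive control wells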
# FN deposition inh: inhibitors of fibronectin matrix deposition, primary screen, AH1F cells, Alexa488-fibronectin fluorescence, plate reader. AH1F fibroblasts, overnight. inhibition, % at 12.6 µM. 0.086% of 350,000 active. AID 743247, 2014;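 active = mean inhibition across replicates of 30% or more, regardless of how many single replicates reach that level; inconclusive = mean under 30% yet at least half of replicates reach 30%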;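 also: positive control wells lacked labelled fibronectin entirely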
#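 Measured by – fluorescence 485/525 nm · System – AH1F fibroblast monolayer, labelled fibronectin deposition · Amount – 10000 cells per well · Buffer or medium – serum-reduced DMEM (2% serum) · Doses – single dose, pinned · Also added – fluorescent fibronectin at 24 nM final · Schedule – 1 h cell attachment, overnight exposure to compound and label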
# Cneo AK release: Cryptococcus neoformans cell lysis inducers, primary screen, AK release luminescence, single concentration; 0.2% of 360,000 active; AID 651654, 2012; lysis activity, % at 15 µM; C. neoformans lysis, adenylate kinase release luminescence, 4 h; normalised: neutral wells 0, clomiphene wells 100;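 active = mean lysis activity across replicates of at least 80%, whatever share of replicates individually reach that level; inactive = mean lysis activity below 80%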
#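 Material – Cryptococcus neoformans yeast cells · Quantity – 5 × 10^6 yeast cells/mL · Buffer or medium – YPD medium · Compound – single dose · Timing – 4 h static compound exposure, 37 °C, read 1 h post-reagent · Signal – adenylate kinase release luminescence · Read-out basis – lysis from increased AK signal · Benchmarks – Clomiphene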
# XiGFP reactiv: activators of inactive X chromosome reactivation, primary screen, imaging, XiGFP fibroblasts, GFP high-content imaging, set 2. 0.055% of 360,000 active. XiGFP mouse fibroblasts, % GFP-positive cells imaging, 3 d; cells co-treated with 5-aza-dC sensitizer; scaled so ellipticine positive control = 100%. activation, % at 7.58 µM;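 active = mean normalized replicate activation at least 10% and every replicate at or above 10%; inconclusive = only one of the two criteria met; inactive = mean below 10% and not all replicates reach 10%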;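 also: 0% = median of on-plate neutral control wells and 100% = ellipticine 6 µM median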
#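 System: SV40-immortalized XiGFP fibroblast cells, line 68-5-11 / Incubation: 3-day compound exposure, then 15 min fixation at room temperature / Compound: single concentration per compound, delivered by pin transfer / Buffer or medium: DMEM plus 5-aza-dC sensitizer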
# CFTR F508del cor: F508del CFTR correction, initial screen, CFBE line, single point; activity (quench increase), % at 7.58 µM; CFBE cells, YFP halide quenching; stimulated with forskolin plus potentiator P3; % fluorescence drop versus neutral controls; 0.36% of 350,000 active;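 active = mean added fluorescence quench of at least 8% versus neutral control, with both replicates also reaching 8%; inconclusive = only one of the mean or replicate conditions met; inactive = mean below 8% and not both replicates reaching 8%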;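 also: cells transiently co-express mutant CFTR-F508del with the halide-sensitive YFP; corrector assay measuring rescue of mutant channel to the surface after 24 h compound exposure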
# DENV2 CPE: inhibitors of DENV2 cytopathic effect, primary screen, cell-based, plate reader, single concentration | DENV2-infected cells, cytopathic effect rescue | 1.7% of 350,000 active | CPE inhibition, % at 9.99 µM | AID 651640, 2012; in the data active = CPE inhibition above about 20%, passing the limit was not always enough; inconclusive = no clear call, values can overlap the other calls; tested in BHK-21 cells;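 also: 0% = median of neutral control wells and 100% = median of positive control wells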
# Starred values were filed as active, the others as inactive; ? = inconclusive; nt = no result shown; + = active, no number; ! = a repeat was not active. Rows were chosen to be rich in hits. Some 1.9% of all compounds tested hit in one or more screens of this group.
SMILES,PGC1a acetyl inh,FN deposition inh,Cneo AK release,XiGFP reactiv,CFTR F508del cor,DENV2 CPE
C[C@H]1CN([C@@H](C)CO)C(=O)c2cc(C#CCN(C)C)cnc2O[C@@H]1CN(C)C(=O)Nc1ccccc1F,-1,nt,-2,0,-2,-5
CC(C)NC(=O)Nc1cccc2c1O[C@@H](CN(C)C(=O)Nc1ccccc1)[C@@H](C)CN([C@@H](C)CO)C2=O,5,-5,103*,0,-2,nt
COc1cc(/C=C2\SC(=Nc3ccc(O)cc3)NC2=O)cc(OC)c1OC,nt,9,nt,0,4,-2
Cc1ccccc1-c1cnc2c(c1)C(=O)N([C@H](C)CO)C[C@@H](C)[C@@H](CN(C)Cc1cncnc1)O2,0,nt,-4,-1,0,2
COCC(=O)Nc1ccc2c(c1)[C@@H]1C[C@H](CC(=O)OC)O[C@H](CO)[C@@H]1O2,0,-1,2,1,2,28*!
C/C=C/c1ccc2c(c1)O[C@H](CN(C)Cc1ccccn1)[C@H](C)CN([C@H](C)CO)S2(=O)=O,9,nt,7,1,4,-3
CO[C@@H]1CN(C)C(=O)c2ccc(NC(=O)c3ccccc3F)cc2OC[C@H](C)N(C)C[C@@H]1C,-16,-1,-1,0,-2,nt
COc1ccc(CN(C)C[C@@H]2Oc3ccc(NC(=O)C4CCCCC4)cc3C(=O)N([C@H](C)CO)C[C@H]2C)cc1,-5,nt,2,0,-2,10
COc1ccc(NC(=O)c2ccc(OCC3CCCO3)cc2)cc1OC (configuration not stated),-2,0,0,0,8.8*,0
CN(C)C(=O)C[C@@H]1CC[C@@H](NC(=O)c2ccc(F)cc2)[C@H](CO)O1,17,3,-3,0,2,45*
CCC(=O)N1C[C@H](C)[C@H](OC)CN(C)C(=O)c2cc(NC(=O)c3ccccc3)ccc2OC[C@H]1C,-4,-15,-2,0,-3,-1
CCNC(=O)N(CC)C[C@H]1N[C@@](C)(C(=O)OC)[C@H]2C(=O)N(C)C(=O)[C@@H]12,12,1,1,0,-4,46*
C[C@H](CO)N1C[C@H](C)[C@H](CN(C)C(=O)c2ccc(F)cc2)Oc2ncc(C#CCN(C)C)cc2C1=O,-4,nt,64,-1,-1,35*
C#CC(=O)N(c1cccc(OC)c1)C(C(=O)NC1CCCC1)c1cccs1 (configuration not stated),93*,nt,2,nt,-10,-6
O=C(C[C@@H]1CC[C@H]2[C@@H](COC[C@@H](O)CN2C(=O)c2ccncc2)O1)NCc1ccc(-c2ccccc2)cc1,8,-6,-1,0,1,+
CCOC(=O)c1[nH]c(C)c(/C(O)=C2\C(=O)C(=O)N(CCCN3CCOCC3)C2c2cccs2)c1C (configuration not stated),-27,12,nt,2,15*,1
CCCC#Cc1ccc([C@@H]2[C@H](CO)N3CCCCN(CC4CCOCC4)C[C@@H]23)cc1,-13,nt,-2,0,1,46*
CO[C@H]1CN(C)C(=O)c2ccc(NS(=O)(=O)c3cn(C)cn3)cc2OC[C@H](C)N(C)C[C@@H]1C,4,0,nt,0,2,-6
COc1ccccc1NC(=O)N[C@@H]1CC[C@@H](CCn2cc(C3(O)CCCC3)nn2)O[C@@H]1CO,1,-6,0,-1,-2,-2
Cn1c(CC(=O)NN)c(Sc2ccccc2)c2ccccc21,17,-10,0,0,12*,7
CCC(=O)N1C[C@@H](C)[C@H](OC)CN(C)C(=O)c2cc(NC(=O)COC)ccc2OC[C@@H]1C,5,-19,3,0,1,-3
O=C(Nc1cccc(F)c1)N1CCCCN2[C@H](CO)[C@@H](c3ccc(C#Cc4ccccc4)cc3)[C@@H]2C1,3,nt,0,0,2,-12
